Each block holds one molecule with its values, some of them ahead of it. The source made the active and inactive calls. No cut-off for these calls is given here.
Key:
HCT-116 [1] = assay: Antiproliferative activity against human HCT116 cells assessed as reduction in cell viability measured after 24 to 48 hrs by MTT assay; assay type: functional, cell-based
HCT-116 [2] = assay: Decrease in BRD4 expression in human HCT116 cells incubated for 24 hrs by western blot analysis; assay type: functional, cell-based
SW-620 = assay: Antiproliferative activity against human SW620 cells assessed as reduction in cell viability measured after 24 to 48 hrs by MTT assay; assay type: functional, cell-based
DLD-1 = assay: Antiproliferative activity against human DLD1 cells assessed as reduction in cell viability measured after 24 to 48 hrs by MTT assay; assay type: functional, cell-based
HCT-116 [3] = assay: Effect on histone H3 expression level in human HCT116 cells measured after 24 hrs by Western blot analysis; assay type: functional, cell-based
Mus musculus [4] = assay: Increase in phosphorylated STAT3 expression in tumor tissue of BALB/cAnNCrl mouse xenografted with human HCT116 cells at 30 mg/kg, po administered on day 1 to day 19 measured on day 19 by immunohistochemical analysis; assay type: functional, organism-based
Method in brief: (§1)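 HCT-116 xenograft mice were dosed orally at 15 or 30 mg/kg, or 30 mg/kg for reference agents, for 19 days, with vehicle or saline controls. Tumor sections were stained for Ki-67, c-Myc, Ac-H3, BRD4, LC3-II, LIFR and p-STAT3 by immunohistochemistry, and TUNEL staining was used as the apoptosis marker.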

Mus musculus [5] = assay: Increase in LIFR expression in tumor tissue of BALB/cAnNCrl mouse xenografted with human HCT116 cells at 30 mg/kg, po administered on day 1 to day 19 measured on day 19 by immunohistochemical analysis; assay type: functional, organism-based; method in brief: as §1
[6] = biological target: T1, Bromodomain-containing protein 4 (Homo sapiens, UniProt O60885); assay: Inhibition of BRD4 in human HCT116 cells assessed as activation of IL6-JAK-STAT signaling pathway by measuring increase in OSM mRNA level at 2 uM after 24 hrs by RT-PCR analysis; assay type: cell-based
Method in brief: (§2)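 HCT-116 cells were incubated for 24 hours with the test agents at 0.5, 2.0 or 10 μM. IL6, OSM, LIF and CTF1 mRNA levels were then measured.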

Mus musculus [7] = assay: Induction of autophagy in BALB/cAnNCrl mouse xenografted with human HCT116 cells assessed as increase in LC3-II level in tumor tissue at 30 mg/kg, po administered on day 1 to day 19 measured on day 19 by immunohistochemical analysis; assay type: functional, organism-based; method in brief: as §1
[8] = biological target: T1, Bromodomain-containing protein 4; assay: Inhibition of BRD4 in human HCT116 cells assessed as activation of IL6-JAK-STAT signaling pathway by measuring increase in CTF1 mRNA level at 2 uM after 24 hrs by RT-PCR analysis; assay type: cell-based; method in brief: as §2
[9] = biological target: T1, Bromodomain-containing protein 4; assay: Inhibition of GST-tagged BRD4 bromodomain (unknown origin) using biotinylated histone H4KAc peptide (1 to 21 residues) as substrate by HTRF assay
[10] = biological target: T1, Bromodomain-containing protein 4; assay: Inhibition of BRD4 in human HCT116 cells assessed as induction of autophagy by measuring p62 degradation at 2 uM measured after 24 hrs by Western blot analysis; assay type: cell-based
Method in brief: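 HCT-116 cells incubated 24 h with test agent at 2.0 µM, alongside 0.5 µM and 10 µM comparator treatments; LC3 and p62 protein detected by western blot.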

[11] = biological target: T1, Bromodomain-containing protein 4; assay: Inhibition of BRD4 in human HCT116 cells assessed as induction of autophagy by measuring LC3-I cleavage to LC3-II at 2 uM measured after 24 hrs by Western blot analysis; assay type: cell-based
Method in brief: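 HCT-116 cells were treated for 24 hours with 0.5 μM, 2.0 μM or 10 μM agents. LC3 (LC3-I to LC3-II conversion) and p62 were then detected by western blot.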

[12] = biological target: T1, Bromodomain-containing protein 4; assay: Inhibition of BRD4 in human HCT116 cells assessed as activation of IL6-JAK-STAT signaling pathway by measuring increase in LIF mRNA level at 2 uM after 24 hrs by RT-PCR analysis; assay type: cell-based; method in brief: as §2
[13] = biological target: T1, Bromodomain-containing protein 4; assay: Inhibition of BRD4 in human HCT116 cells assessed as activation of IL6-JAK-STAT signaling pathway by measuring increase in IL6 mRNA level at 2 uM after 24 hrs by RT-PCR analysis; assay type: cell-based; method in brief: as §2
[14] = biological target: T2, Protein deacetylase HDAC6 (Homo sapiens, UniProt Q9UBN7); assay: Inhibition of HDAC6 (unknown origin) using biotinylated histone H3 KAc peptide (1 to 21 residues) as substrate by HTRF assay
T2 sequence (Q9UBN7 whole entry): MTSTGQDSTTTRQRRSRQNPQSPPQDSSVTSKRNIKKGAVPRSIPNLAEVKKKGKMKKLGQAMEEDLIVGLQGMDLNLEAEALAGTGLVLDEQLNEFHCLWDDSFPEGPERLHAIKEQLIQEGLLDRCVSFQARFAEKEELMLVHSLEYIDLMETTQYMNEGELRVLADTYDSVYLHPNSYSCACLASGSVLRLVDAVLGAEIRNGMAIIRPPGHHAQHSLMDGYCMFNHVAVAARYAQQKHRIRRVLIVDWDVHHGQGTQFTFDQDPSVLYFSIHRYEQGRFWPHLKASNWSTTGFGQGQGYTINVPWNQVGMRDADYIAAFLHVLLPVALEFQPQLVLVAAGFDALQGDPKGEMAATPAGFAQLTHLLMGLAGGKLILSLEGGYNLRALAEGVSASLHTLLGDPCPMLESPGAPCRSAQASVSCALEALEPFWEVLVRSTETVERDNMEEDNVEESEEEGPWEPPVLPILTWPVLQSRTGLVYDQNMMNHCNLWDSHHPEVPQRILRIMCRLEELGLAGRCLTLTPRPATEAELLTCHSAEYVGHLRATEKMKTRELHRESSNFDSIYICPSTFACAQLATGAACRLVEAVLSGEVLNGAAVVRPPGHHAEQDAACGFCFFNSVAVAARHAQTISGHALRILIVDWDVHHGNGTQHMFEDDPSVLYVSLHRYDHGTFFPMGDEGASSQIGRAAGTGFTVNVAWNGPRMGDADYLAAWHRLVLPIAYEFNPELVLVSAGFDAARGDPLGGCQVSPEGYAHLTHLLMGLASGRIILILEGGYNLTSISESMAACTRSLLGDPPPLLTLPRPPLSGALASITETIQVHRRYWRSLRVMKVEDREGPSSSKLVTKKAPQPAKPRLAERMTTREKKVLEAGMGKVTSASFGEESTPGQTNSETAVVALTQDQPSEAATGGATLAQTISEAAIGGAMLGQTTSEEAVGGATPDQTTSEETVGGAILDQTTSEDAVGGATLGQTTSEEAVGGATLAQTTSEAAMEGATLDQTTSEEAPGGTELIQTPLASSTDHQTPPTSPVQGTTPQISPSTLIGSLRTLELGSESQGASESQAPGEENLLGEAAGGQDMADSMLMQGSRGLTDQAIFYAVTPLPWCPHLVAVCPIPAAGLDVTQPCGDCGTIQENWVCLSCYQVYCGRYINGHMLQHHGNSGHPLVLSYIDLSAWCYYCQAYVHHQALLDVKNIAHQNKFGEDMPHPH

Histone deacetylase 2 = Histone deacetylase 2 (Homo sapiens, UniProt Q92769)
Histone deacetylase 2, sequence (Q92769 whole entry, the tested form may be a part): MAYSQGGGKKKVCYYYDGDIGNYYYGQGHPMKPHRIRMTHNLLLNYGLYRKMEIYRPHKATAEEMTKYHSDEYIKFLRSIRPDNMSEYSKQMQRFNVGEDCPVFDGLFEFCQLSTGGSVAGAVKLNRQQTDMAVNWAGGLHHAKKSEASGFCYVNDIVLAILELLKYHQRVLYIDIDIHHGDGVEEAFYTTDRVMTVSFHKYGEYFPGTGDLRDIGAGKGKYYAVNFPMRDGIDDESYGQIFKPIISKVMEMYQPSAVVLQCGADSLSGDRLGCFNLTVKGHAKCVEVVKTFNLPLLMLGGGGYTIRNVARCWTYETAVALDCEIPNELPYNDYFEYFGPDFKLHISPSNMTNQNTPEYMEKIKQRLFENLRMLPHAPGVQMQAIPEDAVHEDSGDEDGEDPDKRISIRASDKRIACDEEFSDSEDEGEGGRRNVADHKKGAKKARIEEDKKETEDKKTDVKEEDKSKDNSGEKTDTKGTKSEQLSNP

Histone deacetylase 7 = biological target: T3, Histone deacetylase 7 (Homo sapiens, UniProt Q8WUI4); assay: Inhibition of HDAC7 (unknown origin) using biotinylated histone H3 KAc peptide (1 to 21 residues) as substrate by HTRF assay
T3 sequence (Q8WUI4 whole entry): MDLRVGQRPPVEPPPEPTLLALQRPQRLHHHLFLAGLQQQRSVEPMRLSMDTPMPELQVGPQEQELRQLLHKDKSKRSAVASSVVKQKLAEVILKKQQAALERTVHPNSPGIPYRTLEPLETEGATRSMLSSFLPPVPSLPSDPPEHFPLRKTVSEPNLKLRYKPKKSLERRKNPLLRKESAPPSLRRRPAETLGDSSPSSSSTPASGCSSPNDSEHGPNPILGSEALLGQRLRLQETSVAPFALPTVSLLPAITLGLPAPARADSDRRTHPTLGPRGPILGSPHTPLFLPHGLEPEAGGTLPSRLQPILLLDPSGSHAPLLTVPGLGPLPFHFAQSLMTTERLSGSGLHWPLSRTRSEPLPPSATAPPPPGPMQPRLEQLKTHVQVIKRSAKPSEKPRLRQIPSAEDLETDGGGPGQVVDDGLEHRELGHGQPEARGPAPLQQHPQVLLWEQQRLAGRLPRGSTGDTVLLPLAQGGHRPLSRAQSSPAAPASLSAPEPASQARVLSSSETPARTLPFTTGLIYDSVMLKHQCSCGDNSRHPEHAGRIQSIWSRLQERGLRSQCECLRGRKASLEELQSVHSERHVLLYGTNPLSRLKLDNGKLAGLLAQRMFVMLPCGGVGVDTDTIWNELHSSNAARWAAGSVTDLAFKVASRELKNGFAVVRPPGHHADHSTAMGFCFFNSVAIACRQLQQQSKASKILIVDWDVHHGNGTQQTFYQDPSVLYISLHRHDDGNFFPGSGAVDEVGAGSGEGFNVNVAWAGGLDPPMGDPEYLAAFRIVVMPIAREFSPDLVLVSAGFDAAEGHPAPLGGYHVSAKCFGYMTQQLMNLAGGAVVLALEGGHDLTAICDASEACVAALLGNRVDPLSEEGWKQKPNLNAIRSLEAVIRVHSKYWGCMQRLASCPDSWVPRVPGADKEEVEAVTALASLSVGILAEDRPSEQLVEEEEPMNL

- IC50 (HCT-116 [1]): 12.8 µM
- IC50 (SW-620): > 10 µM
- IC50 (DLD-1): > 10 µM
SMILES: COc1cc(OC)c2c(=O)[nH]c(-c3cc(C)c(OCCO)c(C)c3)nc2c1 [APABETALONE]
- inhibition (HCT-116 [2]): Active
- Activity (HCT-116 [3]): inactive

SMILES: O=C(CCCCCCC(=O)Nc1ccccc1)NO
- Activity (Mus musculus [4]): Active
- Activity (Mus musculus [5]): Active
- Activity (HCT-116 [3]): inactive

- inhibition [6]: inactive
- inhibition [8]: inactive
- IC50 [9]: 0.85 µM
- inhibition [10]: Active
- IC50 (HCT-116 [1]): 1.33 µM
- inhibition [11]: Active
- inhibition [12]: inactive
- inhibition [13]: inactive
SMILES: Cc1cc(-c2nc3sc4c(c3c(=O)[nH]2)CCN(C)C4)cc(C)c1O
- Activity (Mus musculus [7]): Active

- IC50 [9]: > 10 µM
- IC50 (HCT-116 [1]): 15.2 µM
- IC50 (SW-620): 11.1 µM
- IC50 [14]: 0.196 µM
- IC50 (Histone deacetylase 2): 0.112 µM
- IC50 (DLD-1): 14.8 µM
- IC50 (Histone deacetylase 7): > 10 µM
SMILES: Cc1noc(C)c1-c1nc2sc3c(c2c(=O)[nH]1)CCN(CCCCCC(=O)Nc1ccccc1N)C3

— ChEMBL document CHEMBL4342471, “Discovery of Thieno[2,3-d]pyrimidine-Based Hydroxamic Acid Derivatives as Bromodomain-Containing Protein 4/Histone Deacetylase Dual Inhibitors Induce Autophagic Cell Death in Colorectal Carcinoma Cells” (J Med Chem, 2020)
